Measured values from ChEMBL document CHEMBL4311987, “Discovery of novel allosteric site and covalent inhibitors of FBPase with potent hypoglycemic effects” (Eur J Med Chem, 2019).
pIC50: −log10 of the molar value. Active and inactive are the calls of the source. The calls are words filed in the database; no cut-off is given here.

Target: T1, Fructose-1,6-bisphosphatase 1 (Homo sapiens) (UniProt P09467)
T1 sequence (whole entry): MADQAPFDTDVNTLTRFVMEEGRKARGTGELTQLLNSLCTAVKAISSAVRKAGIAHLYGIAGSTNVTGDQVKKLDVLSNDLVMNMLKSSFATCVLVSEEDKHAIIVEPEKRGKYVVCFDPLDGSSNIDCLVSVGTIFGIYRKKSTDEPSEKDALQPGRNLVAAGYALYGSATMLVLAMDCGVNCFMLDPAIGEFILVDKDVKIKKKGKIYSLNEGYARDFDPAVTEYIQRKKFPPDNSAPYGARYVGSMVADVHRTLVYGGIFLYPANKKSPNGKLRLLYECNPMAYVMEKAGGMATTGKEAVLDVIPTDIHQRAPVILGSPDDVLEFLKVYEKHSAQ
Assay: Inhibition of human FBPase expressed in Escherichia coli BL21 (DE3) at 500 uM using FBP as substrate incubated for 5 mins by malachite green dye based spectrophotometry relative to control
Conditions: not given

Row | SMILES | inhibition [%]
1 | O=C(O)/C=C/C(=O)O | 9.5
2 | C=CC(=O)Nc1ccccc1 | 17
3 | CC(=O)C=O | 19
4 | O=C/C=C/c1ccccc1 | 15
5 | C=C(CC)C(=O)c1ccc(OCC(=O)O)c(Cl)c1Cl | 56
6 | O=C1C=CCC1 | 29
7 | c1ccc(C2CO2)cc1 (configuration not stated) | 31
8 | S=C=NCc1ccccc1 | 4.1
9 | COC(=O)/C=C/C(=O)OC | 22

Target: T2, Fructose-1,6-bisphosphatase 1 (Homo sapiens, UniProt P09467)
T2 sequence (P09467 whole entry): T1 sequence (whole entry)
Assay: Inhibition of human FBPase expressed in Escherichia coli BL21 (DE3) using FBP as substrate incubated for 5 mins by malachite green dye based spectrophotometry
Conditions: not given

Row | SMILES | pIC50
10 | CCOC(=O)C(C)(C)Oc1cc(/C=C/[N+](=O)[O-])ccc1Cl | 6.08
11 | CCOC(=O)C(C)(C)Oc1ccc(/C=C/[N+](=O)[O-])cc1 | 5.51
12 | CCOC(=O)C(C)(C)Oc1ccc(F)cc1/C=C/[N+](=O)[O-] | 5.15
13 | CCOC(=O)C(C)(C)Oc1ccc(Cl)cc1/C=C/[N+](=O)[O-] | 5.09
14 | CCOC(=O)C(C)(C)Oc1ccc(/C=C/[N+](=O)[O-])cc1Cl | 5.80
15 | CCCCCCCC/C=C(\CCCCCCCC(=O)O)[N+](=O)[O-] [NITROLEIC ACID] | 4.24
16 | CCOC(=O)C(C)(C)Oc1ccc(Br)c(/C=C/[N+](=O)[O-])c1 | 6.10
17 | CCOC(=O)C(C)(C)Oc1ccc(Cl)c(/C=C/[N+](=O)[O-])c1 | 5.54
18 | CCOC(=O)C(C)(C)Oc1cc(/C=C/[N+](=O)[O-])ccc1OC(F)F | 5.80
19 | Nc1ncnc2c1ncn2[C@@H]1O[C@H](COP(=O)(O)O)[C@@H](O)[C@H]1O [ADENOSINE PHOSPHATE] | 5.64
20 | CCOC(=O)C(C)(C)Oc1ccccc1/C=C/[N+](=O)[O-] | 5.57
21 | CCOC(=O)C(C)(C)Oc1cccc(/C=C/[N+](=O)[O-])c1 | 6.00
22 | CCOC(=O)C(C)(C)Oc1ccc(/C=C/[N+](=O)[O-])c(Cl)c1 | 5.74
23 | O=[N+]([O-])/C=C/c1ccccc1 [(2-NITROVINYL)BENZENE] | 5.46

Tested on: Hepatocyte
Assay: Inhibition of glucose production in C57BLKS rat Primary hepatocytes incubated for 3 hrs by glucose assay kit method
Assay type: functional, cell-based
Conditions: not given
Outline: (§1)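 Rat primary hepatocytes cultured overnight in DMEM/10% FBS, then pretreated with compounds for 3 h in fresh medium. Switched to glucose-free DMEM with 2 mM sodium pyruvate, 20 mM sodium lactate and compound for 3 h. Medium glucose measured with a kit and normalized to BCA protein. Pathological arm adds 1 µM dexamethasone plus 200 µM cAMP for 3 h. Means ± SEM, n=4.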

Row | SMILES | inhibition
24 | CCOC(=O)C(C)(C)Oc1ccc(Cl)cc1/C=C/[N+](=O)[O-] | Dose-dependent effect
25 | CCOC(=O)C(C)(C)Oc1ccc(Cl)c(/C=C/[N+](=O)[O-])c1 | Dose-dependent effect

Tested on: Hepatocyte
Assay: Inhibition of glucose production in C57BLKS rat Primary hepatocytes at 400 uM incubated for 3 hrs by glucose assay kit method relative to control
Assay type: functional
Conditions: not given
Outline: as §1

Row | SMILES | inhibition at 400 µM [%]
26 | CCOC(=O)C(C)(C)Oc1ccc(Cl)cc1/C=C/[N+](=O)[O-] | 90
27 | CCOC(=O)C(C)(C)Oc1ccc(Cl)c(/C=C/[N+](=O)[O-])c1 | 90

Tested on: Hepatocyte
Assay: Inhibition of glucose production in cAMP and Dex pre-treated C57BLKS rat Primary hepatocytes at 1 uM incubated for 3 hrs by glucose assay kit method
Assay type: functional, cell-based
Conditions: not given
Outline: as §1

Row | SMILES | inhibition
28 | CCOC(=O)C(C)(C)Oc1ccc(Cl)cc1/C=C/[N+](=O)[O-] | Active
29 | CCOC(=O)C(C)(C)Oc1ccc(Cl)c(/C=C/[N+](=O)[O-])c1 | Active

Tested on: Hepatocyte
Assay: Inhibition of glucose production in cAMP and Dex pre-treated C57BLKS rat Primary hepatocytes incubated for 3 hrs by glucose assay kit method
Assay type: functional, cell-based
Conditions: not given
Outline: as §1

Row | SMILES | inhibition
30 | CCOC(=O)C(C)(C)Oc1ccc(Cl)cc1/C=C/[N+](=O)[O-] | Dose-dependent effect
31 | CCOC(=O)C(C)(C)Oc1ccc(Cl)c(/C=C/[N+](=O)[O-])c1 | Dose-dependent effect

Tested on: Hepatocyte
Assay: Inhibition of lipid accumulation in C57BLKS rat Primary hepatocytes assessed as reduction in insulin and glucose-induced TG level at 25 uM incubated for 24 hrs
Assay type: functional, cell-based
Conditions: not given
Outline: (§2)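 After overnight culture in DMEM, rat primary hepatocytes pretreated with compounds, then held in 25 mM glucose plus 500 nM insulin for 24 h to induce lipid accumulation. Triglyceride and total cholesterol measured with assay kits and normalized to BCA protein. Means ± SEM of four independent experiments.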

Row | SMILES | inhibition
32 | CCOC(=O)C(C)(C)Oc1ccc(Cl)cc1/C=C/[N+](=O)[O-] | Active
33 | CCOC(=O)C(C)(C)Oc1ccc(Cl)c(/C=C/[N+](=O)[O-])c1 | Active

Tested on: Hepatocyte
Assay: Inhibition of lipid accumulation in C57BLKS rat Primary hepatocytes assessed as reduction in insulin and glucose-induced TC level incubated for 24 hrs
Assay type: functional, cell-based
Conditions: not given
Outline: as §2

Row | SMILES | inhibition
34 | CCOC(=O)C(C)(C)Oc1ccc(Cl)cc1/C=C/[N+](=O)[O-] | Dose-dependent effect
35 | CCOC(=O)C(C)(C)Oc1ccc(Cl)c(/C=C/[N+](=O)[O-])c1 | Dose-dependent effect

Tested on: Hepatocyte
Assay: Inhibition of lipid accumulation in C57BLKS rat Primary hepatocytes assessed as reduction in insulin and glucose-induced TG level at 100 uM incubated for 24 hrs
Assay type: functional, cell-based
Conditions: not given
Outline: as §2

Row | SMILES | inhibition
36 | CCOC(=O)C(C)(C)Oc1ccc(Cl)cc1/C=C/[N+](=O)[O-] | inactive
37 | CCOC(=O)C(C)(C)Oc1ccc(Cl)c(/C=C/[N+](=O)[O-])c1 | inactive

Tested on: Hepatocyte
Assay: Cytotoxicity against C57BLKS rat Primary hepatocytes assessed as cell viability by measuring cellular protein level at 10 to 400 uM by bicinchoninic acid method
Assay type: cell-based
Conditions: not given
Outline: (§3)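 Primary hepatocytes isolated from rat, cultured overnight in DMEM with 10% FBS, then exposed to compounds. Cellular protein per group measured by bicinchoninic acid (BCA) method as a viability control. The same protein values serve to normalize glucose, TG and TC contents. Pathological stimulation where applicable: 1 µM dexamethasone plus 200 µM cAMP, or 25 mM glucose plus 500 nM insulin for 24 h. Means ± SEM, four independent experiments.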

Row | SMILES | Activity
38 | CCOC(=O)C(C)(C)Oc1ccc(Cl)cc1/C=C/[N+](=O)[O-] | Non-Toxic
39 | CCOC(=O)C(C)(C)Oc1ccc(Cl)c(/C=C/[N+](=O)[O-])c1 | Non-Toxic

Tested on: Hepatocyte
Assay: Cytotoxicity against C57BLKS rat Primary hepatocytes assessed as cell viability by measuring cellular protein level at 1 to 100 uM in presence of cAMP and Dex by bicinchoninic acid method
Assay type: cell-based
Conditions: not given
Outline: as §3

Row | SMILES | Activity
40 | CCOC(=O)C(C)(C)Oc1ccc(Cl)cc1/C=C/[N+](=O)[O-] | Non-Toxic
41 | CCOC(=O)C(C)(C)Oc1ccc(Cl)c(/C=C/[N+](=O)[O-])c1 | Non-Toxic

Tested on: Hepatocyte
Assay: Cytotoxicity against C57BLKS rat Primary hepatocytes assessed as cell viability by measuring cellular protein level at 10 to 100 uM in presence of insulin and glucose by bicinchoninic acid method
Assay type: cell-based
Conditions: not given
Outline: as §3

Row | SMILES | Activity
42 | CCOC(=O)C(C)(C)Oc1ccc(Cl)cc1/C=C/[N+](=O)[O-] | Non-Toxic
43 | CCOC(=O)C(C)(C)Oc1ccc(Cl)c(/C=C/[N+](=O)[O-])c1 | Non-Toxic

Tested on: not listed separately
Assay: Cytotoxicity against C57BLKS rat Primary hepatocytes assessed as cell viability incubated for 6 hrs by SRB assay
Assay type: cell-based, Hepatocyte
Conditions: read-out: Activity
Outline: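 Rat primary hepatocytes under physiological conditions exposed to compounds for 6 h. Viability read by sulforhodamine B staining. Means ± SEM of four independent experiments.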

Row | SMILES | viability at 6 h [%]
44 | CCOC(=O)C(C)(C)Oc1ccc(Cl)cc1/C=C/[N+](=O)[O-] | > 80
45 | CCOC(=O)C(C)(C)Oc1ccc(Cl)c(/C=C/[N+](=O)[O-])c1 | > 80

Tested on: Hepatocyte
Assay: Inhibition of lipid accumulation in C57BLKS rat Primary hepatocytes assessed as reduction in insulin and glucose-induced TC level at 25 uM incubated for 24 hrs
Assay type: functional, cell-based
Conditions: not given
Outline: as §2

Row | SMILES | inhibition
46 | CCOC(=O)C(C)(C)Oc1ccc(Cl)cc1/C=C/[N+](=O)[O-] | Active
47 | CCOC(=O)C(C)(C)Oc1ccc(Cl)c(/C=C/[N+](=O)[O-])c1 | Active
